The record followed here is ChEMBL document CHEMBL4346662, “Synthesis of novel 7-azaindole derivatives containing pyridin-3-ylmethyl dithiocarbamate moiety as potent PKM2 activators and PKM2 nucleus translocation inhibitors” (Eur J Med Chem, 2019).

SMILES strings stand for the structures. pIC50: −log10 of the molar value. Active and inactive are the calls of the source. No cut-off for these calls is given here.

Test [1] relates to A-375. The test is described as follows: Antiproliferative activity against human A375 cells assessed as reduction in cell growth incubated for 72 hrs by CellTiter-Glo assay. It is filed as functional, cell-based. The settings on record: A-375, 72 h. Put shortly: (§1)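 Cells (H1299 in RPMI 1640; HCT116 and A375 in DMEM; 10% FBS, 37 °C, 5% CO2) plated at 2000 per well, left 24 h, then exposed to ten concentrations or DMSO for 72 h. CellTiter-Glo added, 30 min at room temperature in dark, luminescence read. IC50 fitted from triplicate experiments.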

The test system of test [2] is HCT-116. Briefly: Antiproliferative activity against human HCT116 cells assessed as reduction in cell growth incubated for 72 hrs by CellTiter-Glo assay. In kind it is functional, cell-based. To be noted: HCT-116, 72 h. Put shortly: as §1
In general terms: Cellular ATP, detected with luciferase, serves as a proxy for viable cell number.

Test [3] deals with T1, Pyruvate kinase PKM (Homo sapiens, UniProt P14618). The test is described as follows: Activation of human recombinant His-tagged PKM2 expressed in Escherichia coli assessed as maximal activity using PEP as substrate measured at 30 sec between 3 and 6 mins in presence of […] by fluorescent pyruvate kinase-lactate dehydrogenase coupled assay relative to control. Put shortly:
(§2)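 Pyruvate kinase activity read by fluorescent pyruvate kinase–lactate dehydrogenase coupled assay; AC50 and maximal activation are means of at least two determinations.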
Target sequence in this assay (P14618 2-531 limits assumed): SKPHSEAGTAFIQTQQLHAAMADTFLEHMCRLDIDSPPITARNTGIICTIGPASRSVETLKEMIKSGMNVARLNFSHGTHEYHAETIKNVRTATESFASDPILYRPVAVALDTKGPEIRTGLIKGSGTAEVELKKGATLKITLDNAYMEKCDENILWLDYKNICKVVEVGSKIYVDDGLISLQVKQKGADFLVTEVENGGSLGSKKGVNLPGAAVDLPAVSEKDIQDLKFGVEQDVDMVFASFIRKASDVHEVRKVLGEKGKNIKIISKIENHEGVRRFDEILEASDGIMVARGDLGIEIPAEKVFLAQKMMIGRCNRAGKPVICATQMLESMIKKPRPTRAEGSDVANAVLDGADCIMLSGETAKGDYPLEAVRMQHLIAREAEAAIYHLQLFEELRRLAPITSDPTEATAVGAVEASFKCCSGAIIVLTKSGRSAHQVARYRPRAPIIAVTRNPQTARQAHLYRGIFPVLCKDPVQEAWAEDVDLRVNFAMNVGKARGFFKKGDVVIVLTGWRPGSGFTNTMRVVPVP

For test [4], the system named is NCI-H1299. The test is described as follows: Antiproliferative activity against human H1299 cells assessed as reduction in cell growth incubated for 72 hrs by CellTiter-Glo assay. The settings on record: NCI-H1299, 72 h. It is filed as functional, cell-based. Put shortly: as §1
The target in test [5] is T1, Pyruvate kinase PKM. The test is described as follows: Activation of human recombinant His-tagged PKM2 expressed in Escherichia coli using PEP as substrate measured at 30 sec between 3 and 6 mins in presence of […] by fluorescent pyruvate kinase-lactate dehydrogenase coupled assay. A digest of the protocol:
as §2
Target sequence in this assay (P14618 whole entry): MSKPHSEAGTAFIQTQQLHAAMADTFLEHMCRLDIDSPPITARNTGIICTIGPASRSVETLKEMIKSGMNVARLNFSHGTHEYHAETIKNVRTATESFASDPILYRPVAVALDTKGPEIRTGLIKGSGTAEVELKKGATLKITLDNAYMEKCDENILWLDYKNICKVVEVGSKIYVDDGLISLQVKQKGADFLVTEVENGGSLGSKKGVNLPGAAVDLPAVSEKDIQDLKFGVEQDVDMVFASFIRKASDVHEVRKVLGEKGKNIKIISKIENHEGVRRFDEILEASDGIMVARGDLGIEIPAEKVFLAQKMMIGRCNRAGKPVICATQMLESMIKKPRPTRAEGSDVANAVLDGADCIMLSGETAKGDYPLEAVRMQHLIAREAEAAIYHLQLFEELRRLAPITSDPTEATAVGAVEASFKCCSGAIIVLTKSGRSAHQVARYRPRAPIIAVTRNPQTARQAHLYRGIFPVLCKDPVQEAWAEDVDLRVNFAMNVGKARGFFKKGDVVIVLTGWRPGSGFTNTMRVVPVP

In the case of `O=C(CCSC(=S)NCc1cccnc1)c1cn(C2CCC2)c2ncccc12`, the negative-log IC50 (pIC50) is 5.87 in test [1], 5.45 in test [2] and 5.38 in test [4]. Further, in test [3], the %max came out at 93%. For the same compound, the AC50 in test [5] (read-out: AC50) came to 3930 nM.
As to `O=C(CCSC(=S)NCc1cccnc1)c1c[nH]c2ncc(Cl)cc12`, the pIC50 in test [1] is 5.47; in test [2], 5.21; in test [4] it was 5.05. The %max in test [3] amounted to 71%. The AC50 in test [5] (read-out: AC50) turned out to be 180 nM.
The like results for `O=C(CCSC(=S)NCc1cccnc1)c1c(-c2ccccc2)nn2ncccc12` were, in that order, 5.56, 5.04, less than 5.00, 148% and 450 nM.
`O=C(CCSC(=S)NCc1cccnc1)c1cnn2ccccc12`: the %max in test [3] was 23%. The AC50 in test [5] (read-out: AC50) was more than 20000 nM.
As to `O=C(CCSC(=S)NCc1cccnc1)c1c[nH]c2nccc(Br)c12`, the pIC50 is 5.70 in test [1], 5.31 in test [2] and less than 5.00 in test [4]. Also, the %max in test [3] is 83%. The AC50 in test [5] (read-out: AC50) amounted to 610 nM.
For `O=C(CCSC(=S)NCc1cccnc1)c1cn(C2CC2)c2ncccc12`, in that order: 6.68, 6.08, 5.02, 42% and 4560 nM.
Take `O=C(CCSC(=S)NCc1cccnc1)c1c[nH]c2ncccc12`: the pIC50 was 5.99 in test [1], 5.51 in test [2] and 5.43 in test [4]. The %max in test [3] came out at 113%.
With `C#Cc1ccnc2[nH]cc(C(=O)CCSC(=S)NCc3cccnc3)c12`, in test [3], the %max was found to be 24%. Further, the AC50 in test [5] (read-out: AC50) is more than 20000 nM.
In the case of `Cn1cc(C(=O)CCSC(=S)NCc2cccnc2)c2cccnc21`, the pIC50 was 6.54 in test [1], 6.03 in test [2] and 5.68 in test [4]. Further, in test [3], the %max is 114%. Also, the concentration at half-maximal activity (AC50) in test [5] (read-out: AC50) was 4350 nM.
For `O=C(CCSC(=S)NCc1cccnc1)c1cnn2ncccc12`, in that order: 6.48, 5.82, 5.75, 44% and 220 nM.
For `O=C(CCSC(=S)NCc1cccnc1)c1c[nH]c2nccc(Cl)c12`, in that order: 6.39, 5.69, 5.60, 122% and 1140 nM.
Consider `O=C(CCSC(=S)NCc1cccnc1)c1c[nH]c2nccc(C3CC3)c12`, for which the “%max” value in test [3] is “inactive”. The AC50 result in test [5] is recorded as “Not Active”.
For `O=C(CCSC(=S)NCc1cccnc1)c1cn(-c2cccs2)c2ncccc12`, in that order: “inactive” and “Not Active”.
Consider `O=C(CCSC(=S)NCc1cccnc1)c1cn(-c2ccccc2)c2ncccc12`, for which the pIC50 in test [1] was 5.41; in test [2], 5.27; in test [4] it was 5.00. In test [3], the %max was determined as 77%. Moreover, the AC50 in test [5] (read-out: AC50) is 2500 nM.
On to `O=C(CCSC(=S)NCc1cccnc1)c1c[nH]c2nccc(-c3ccccc3)c12`, for which, in test [3], the %max is 28%. Further, the AC50 in test [5] (read-out: AC50) is 2170 nM.
Consider `Cc1ccc2c(C(=O)CCSC(=S)NCc3cccnc3)c[nH]c2n1`, for which the “%max” value in test [3] is “inactive”. The AC50 result in test [5] is “Not Active”.
In the case of `O=C(CCSC(=S)NCc1cccnc1)c1c[nH]c2ncc(-c3ccc(Cl)cc3)cc12`, the “%max” value in test [3] is “inactive”. Further, in test [5] (read-out: AC50), the AC50 was more than 20000 nM.
In the case of `O=C(CCSC(=S)NCc1cccnc1)c1c[nH]c2nc(Cl)ccc12`, in test [3], the “%max” value was “inactive”. Moreover, in test [5], the AC50 entry was “Not Active”.

The term pIC50 denotes the negative decadic logarithm of the IC50, by convention in mol/L. In general, AC50 refers to the midpoint of the concentration-response curve, whichever way the signal moves.
